# This is a sample that favours compounds with a hit; in the whole collection about 3.8% have one here.
# KCNK9 inh: human KCNK9 channel inhibition. B-score at 10 µM. 1.2% of 310,000 active. AID 488922. HEK293 KCNK9, FluxOR thallium flux fluorescence; stronger effect = lower value. Q9NPC2;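 active = ratio B-score over 3 SD below the library mean, with starting fluorescence within 5 SD of its mean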;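 note: negative B-score means less thallium flux so channel inhibition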
# KCNQ1 pot: human KCNQ1 channel potentiation or activation. P51787. CHO-K1 KCNQ1, thallium flux FluxOR fluorescence; stronger effect = higher value. B-score at 10 µM. 0.35% of 310,000 active. AID 2648;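 active = fluorescence ratio B-score, a plate-corrected score, at least three library SD, with initial intensity B-score within 5 SD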
# Target sequence (P51787 whole entry, looked up): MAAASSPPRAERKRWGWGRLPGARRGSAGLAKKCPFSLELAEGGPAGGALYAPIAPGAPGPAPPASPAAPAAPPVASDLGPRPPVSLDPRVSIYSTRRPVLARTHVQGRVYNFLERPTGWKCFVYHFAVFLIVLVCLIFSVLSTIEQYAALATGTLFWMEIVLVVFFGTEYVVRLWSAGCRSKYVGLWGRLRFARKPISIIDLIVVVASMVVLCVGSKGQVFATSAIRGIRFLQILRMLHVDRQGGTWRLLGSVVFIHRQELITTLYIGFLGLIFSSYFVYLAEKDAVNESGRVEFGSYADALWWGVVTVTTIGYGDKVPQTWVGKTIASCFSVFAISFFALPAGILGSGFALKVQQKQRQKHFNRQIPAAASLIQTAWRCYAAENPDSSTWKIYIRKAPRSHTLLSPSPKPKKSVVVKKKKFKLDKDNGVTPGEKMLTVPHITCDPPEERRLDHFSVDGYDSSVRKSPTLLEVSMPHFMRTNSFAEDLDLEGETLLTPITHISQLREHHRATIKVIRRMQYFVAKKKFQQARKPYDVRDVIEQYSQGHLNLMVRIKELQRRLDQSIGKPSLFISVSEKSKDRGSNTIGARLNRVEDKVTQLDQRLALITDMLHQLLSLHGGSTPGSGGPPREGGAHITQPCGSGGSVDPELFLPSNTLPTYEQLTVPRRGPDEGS
#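 Test system: CHO-K1 cells stably expressing KCNQ1 / Medium: assay buffer / Also added: depolarizing K+/Tl+ stimulus, K2SO4 and Tl2SO4 each 12.5 mM in 5x stock / Incubation: 90 min dye loading and 20 min compound exposure, both at room temperature / Signal: thallium influx via FluxOR fluorescence, kinetic imaging / Evaluation: B score of baseline-normalized fluorescence ratio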
# KCNK3 block: human KCNK3 channel inhibition, primary screen. O14649. CHO-KCNK3 thallium flux, FluxOR fluorescence; stronger effect = lower value. B-score at 10 µM. 0.84% of 340,000 active. AID 602410;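 active = B-score under library mean minus 4 SD, starting fluorescence ratio at most library mean plus 5 SD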;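 note: more negative B-score means stronger inhibition of thallium flux through KCNK3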
# hERG protect: hERG (human) protection from proarrhythmic block | activation (rescue from dofetilide block), less the hit threshold, % at 10 µM | Q12809 | 0.51% of 310,000 active | CHO-hERG, FluxOR thallium flux, dofetilide IC70 present;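 active = activation above the mean of controls blocked by dofetilide plus 5 SD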;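 note: thallium influx through hERG after potassium depolarization seen as dye fluorescence rise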
# KCNQ1 block: blocks the human KCNQ1 potassium channel; CHO-K1 KCNQ1, FluxOR thallium flux fluorescence; stronger effect = higher value; B-score at 10 µM; 1.3% of 310,000 active; AID 2642;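 active = compounds whose thallium flux B-score, printed positive for inhibition, exceeds three library SD while starting fluorescence stays within three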;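 note: channel opened by potassium depolarization with thallium stimulus after 20 min compound exposure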
# Kir21 block: Kir2.1 (mouse) channel inhibition; P35561; HEK293-Kir2.1, FluxOR thallium flux fluorescence; stronger effect = lower value; B-score at 10 µM; 0.85% of 310,000 active; AID 1672;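 active = fluorescence ratio B-score at or below minus 3 SD of library scores, with starting-brightness B-score within 2 SD, cut at about -4.2 in these data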;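 note: channel flux triggered by added potassium and thallium sulfate stimulus; B-score of peak minus minimum fluorescence over baseline after thallium stimulus; more negative B-score means stronger Kir2.1 block with less thallium influx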
# KCNK9 inh conf: confirmation of human KCNK9 potassium channel inhibitors; shares compounds with KCNK9 inh; HEK293 KCNK9 cells, FluxOR thallium flux fluorescence; inhibition, % at 10 µM; 43% of 4,900 active; AID 492992;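 active = thallium signal inhibited by more than 5 SD of the compound-free buffer control wells, on both duplicate plates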;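 note: 0% = assay buffer control wells without compound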
# Kir21 sel: tests whether KCNK9 modulators also affect mouse Kir2.1 | shares compounds with KCNK9 inh | Kir2.1 cells, FluxOR thallium flux fluorescence | inhibition, % at 10 µM | 4% of 4,900 active;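 active = thallium signal drop more than 5 SD beyond the mean of the no-compound control wells, seen in both duplicate plates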;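 note: signal is fluorescence rise after thallium addition divided by baseline fluorescence; plate controls were assay buffer only for no effect and full block by chlorpromazine control for full effect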
# KCNK9 uninduced: non-induced cell nonspecific activity of KCNK9 modulators; inhibition, % at 10 µM; non-induced KCNK9-HEK293, FluxOR thallium flux; AID 492997; 40% of 4,900 active; shares compounds with KCNK9 inh;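 active = thallium signal drop beyond 5 SD of the untreated control mean, on both duplicate plates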;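 note: plate controls were buffer only IC0 wells for no effect and SID17386958 at its maximal inhibitory level for full effect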
# Starred values were filed as active, the others as inactive; i = inactive; . = no result shown.
SMILES,KCNK9 inh,KCNQ1 pot,KCNK3 block,hERG protect,KCNQ1 block,Kir21 block,KCNK9 inh conf,Kir21 sel,KCNK9 uninduced
Cc1ccccc1CN1C(=O)[C@H]2Cc3c([nH]c4ccccc34)C(C)(C)N2C1=O,i,i,i,-2.6,i,0.8,.,.,.
COC(=O)c1ccccc1NC(=S)N(Cc1ccc2c(c1)OCO2)Cc1cc2cc(C)ccc2[nH]c1=O,i,i,i,-8.6,i,1.26,.,.,.
CC(C)N1C(=O)C(Cc2nc3ccccc3c(=O)n2-c2ccccc2)c2ccccc21 (centres undefined),i,i,i,-5.8,i,-0.9,i,i,i
COc1ccc(C2=NN(C(=O)c3ccccc3)C(c3cccc([N+](=O)[O-])c3)C2)cc1 (centres undefined),-18.3*,i,i,-7.9,i,-0.79,53.5%*,i,27.5%*
C=CCC1(CC=C)CCCN1C(=O)c1cc(COc2cccc(C(F)(F)F)c2)on1,i,i,i,-11.5,i,-1.1,i,i,i
COc1ccc(C)cc1CN(C)c1ccc(S(=O)(=O)N2CCN(C)CC2)cn1,.,.,i,.,.,.,.,.,.
COc1ccc(NC(=S)NCc2ccccc2Cl)c(OC)c1,i,i,i,-2.2,i,-0.17,.,.,.
O=C(N/N=C/C(Cl)=C/c1ccccc1)c1ccccc1F,i,i,i,-6.0,i,-3.34,.,.,.
COC(=O)c1c(NC(=O)CC2SC(N)=NC2=O)sc(C)c1C (centres undefined),i,i,i,-7.2,i,-0.2,.,.,.
CN(Cc1cc(-c2ccccc2)on1)C(=O)c1cc(COc2c(F)cccc2F)on1,-12.7*,i,i,-18.6,i,-0.92,66.5%*,i,29.5%*
Cn1c(CC(=O)Nc2ccccc2)c(Sc2ccccc2)c2ccccc21,i,i,i,-9.8,i,0.03,i,i,i
Cc1ccc(-c2noc(CN(C(=O)C(c3ccccc3)c3ccccc3)C(C)C)n2)cc1,-11.8*,i,i,-22.9,i,1.59,40.0%*,i,33.0%*
COc1cccc(Cn2cnc3c(NS(=O)(=O)c4cc(Cl)ccc4Cl)c(C)c(C)cc32)c1,-15.5*,i,-9.48*,-1.0,i,0.3,64.0%*,i,i
CC(OC(=O)CCC1CCCC1)C(=O)Nc1ccccc1[N+](=O)[O-] (centres undefined),i,i,i,-6.4,i,-0.44,.,.,.
CCN=c1scc(-c2ccco2)n1/N=C/c1ccc(OC)c(O)c1,i,i,i,-17.7,i,-0.02,i,i,i
CCOc1cc(/C=N/NC(=O)CNc2cccc(C)c2)ccc1OC(=O)c1ccccc1,i,i,i,-6.9,i,-0.68,.,.,.
O=C(c1cc2sccc2n1Cc1ccc(F)cc1)N1CCCc2ccccc21,-9.98*,i,i,-7.9,i,0.71,51.0%*,i,37.0%*
CCOc1cnn(Cc2ccccc2)c(=O)c1SCc1ccccc1,i,i,i,-4.7,i,-3.83,.,.,.
Cc1ccc(C)c(NC(=S)N2CCC(NC(=O)c3ccccc3)CC2)c1,i,i,i,-5.7,i,0.57,.,.,.
CCOc1cc(/C=N/Nc2cccc(C(=O)O)c2)ccc1OC(=O)c1ccccc1,i,i,i,-4.2,i,0.42,i,i,i
CN(C)/N=C/c1ccc(Sc2ccccc2[N+](=O)[O-])o1,i,i,i,-7.2,i,-0.14,i,i,i
Cc1ccc(-c2csc3ncnc(NS(=O)(=O)c4ccc(Cl)cc4)c23)cc1,i,i,i,-3.8,i,0.95,.,.,.
O=C(O)CCC(=O)c1ccc2c(c1)OCCO2,i,i,i,-1.7,i,-0.35,.,.,.
COc1ccc(NC(=O)COC(=O)Cn2cnc3ccccc32)cc1,.,.,i,.,.,.,.,.,.
CCOC(=O)c1c(CN(C)C)n(-c2ccc(C)cc2)c2cc(Br)c(O)cc12,i,i,i,-9.1,i,-0.28,.,.,.
SMILES,KCNK9 inh,KCNQ1 pot,KCNK3 block,hERG protect,KCNQ1 block,Kir21 block,KCNK9 inh conf,Kir21 sel,KCNK9 uninduced
Cc1ccccc1NC1=C(C(=O)c2ccccc2)N(C)S(=O)(=O)c2ccccc21,-11.9*,i,-8.99*,-11.2,i,0.34,31.5%*,i,37.5%*
Cc1ccc(-n2[nH]c(C)c(C=Nc3cc(C)ccn3)c2=O)cc1,i,i,i,-1.4,i,1.68,.,.,.
Cc1csc2sc(-c3ccnc(SCC(=O)NCc4ccccc4)n3)c(C)c12,-9.19*,i,i,-9.6,i,1.91,i,i,31.5%*
COc1ccccc1CN(C)CC(=O)Nc1ccc(Cl)cc1F,i,i,i,-19.2,i,-2.34,.,.,.
Cc1ccc(S(=O)(=O)N(CCCO)CC(O)CON=C2c3ccccc3-c3ccccc32)cc1 (centres undefined),i,i,i,-1.4,i,1.64,.,.,.
Cc1ccc(S(=O)(=O)N(C)C)cc1-n1c(SCC(=O)Nc2ccc(F)cc2)nc2ccccc2c1=O,-9.66*,i,i,-5.8,i,1.97,50.0%*,i,24.5%*
CN(C(=O)COC(=O)/C=C/c1ccc2ccccc2n1)c1c(N)n(Cc2ccccc2)c(=O)[nH]c1=O,.,.,i,.,.,.,.,.,.
Cc1cccc(N=Nc2c(C)c(C#N)c(O)[nH]c2=O)c1,i,i,i,-10.3,i,1.1,.,.,.
COc1ccc(CCN(C)C(=O)c2cc(S(=O)(=O)N3CCCCCC3)ccc2OC)cc1OC,i,i,i,-8.8,i,-2.57,.,.,.
C(#Cc1ccccc1)CN1CCN(c2ccccn2)CC1,i,i,i,-4.7,i,3.78,i,i,i
CC(CN1C(C)CCCC1C)OC(=O)c1ccc(Cl)cc1Cl (centres undefined),i,i,i,-1.0,i,-1.29,.,.,.
CCOC(=O)c1c(CN2CCNCC2)nc2ccc(Cl)cc2c1-c1ccccc1,.,.,i,.,.,.,.,.,.
Brc1ccc(Cn2c(-c3ccc(Br)o3)nc3ccccc32)o1,-8.76*,i,i,-7.7,i,2.5,i,i,32.5%*

# Screens (PubChem BioAssay)
